# Screens as filed in PubChem BioAssay.
# GAA850 FXN act: increases GAA850 frataxin promoter reporter activity; HEK293 lucGAA850 FXN promoter luciferase reporter, 24 h; percent of 10 µM SAHA response; activation, % at 6 µM; actives 0.56% (n = 360,000); AID 540364;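 active = activation above the average of all compounds screened plus 3 SD, cutoff fixed separately per campaign, cut at about 7.5% in these data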;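 note: 0% = DMSO wells and 100% = 10 µM SAHA wells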
# ABHD5-PLIN5 inh: inhibitors of human ABHD5-perilipin-5 interaction; Split G. princeps luciferase complementation, luminescence, 4 h; actives 0.78% (n = 360,000); Q00G26+Q8WTS1; inhibition, % at 4 µM;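 active = inhibition above the mean inhibition across every tested compound plus 3 SD, cut at about 22% in these data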;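 note: 0% = DMSO only wells and the 100% control is not disclosed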
# H9c2 TAG inh: inhibitors of triacylglycerol accumulation; actives 0.66% (n = 230,000); inhibition, % at 12.5 µM; H9c2 cells, Nile Red lipid (TAG) fluorescence; cells loaded with 200 µM oleic acid;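 active = pattern-corrected inhibition of lipid staining of at least 50% with the nuclear-stain viability signal not falling by more than 50%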;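 note: 0% = DMSO wells and 100% = triacsin C control wells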
# Rad51 HR inh: blocks human Rad51 in homologous recombination | AID 1385 | inhibition, % at 10 µM | Q06609 | hRad51 DNA strand exchange, fluorescence dequenching | actives 0.085% (n = 200,000);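 active = inhibition above 40% at the single screening dose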;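 note: 0% = DMSO control wells and 100% = blanks with heterologous ssDNA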
# Target sequence (Q06609 whole entry, looked up): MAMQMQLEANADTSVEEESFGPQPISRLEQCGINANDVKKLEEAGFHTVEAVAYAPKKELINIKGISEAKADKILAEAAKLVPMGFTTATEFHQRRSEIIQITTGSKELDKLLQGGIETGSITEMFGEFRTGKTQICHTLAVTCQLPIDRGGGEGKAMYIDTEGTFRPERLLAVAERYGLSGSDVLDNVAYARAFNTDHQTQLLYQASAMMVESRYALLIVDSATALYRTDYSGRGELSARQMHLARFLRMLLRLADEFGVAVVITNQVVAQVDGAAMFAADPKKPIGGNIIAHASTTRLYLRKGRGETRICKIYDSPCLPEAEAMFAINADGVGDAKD
#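 Material: human Rad51–ssDNA filaments; Probe or stimulus: labelled 47-mer dsDNA for strand exchange; Doses: single 10 µM dose; Incubation: 37 °C 15-min filament assembly, 30-min compound preincubation, 15-min exchange; Technique: FRET fluorescence dequenching, excitation 485 nm, emission 520 nm; Measure: Fluorescence-based percent inhibition, control- and blank-normalised; Benchmarks: plate control and blank wells.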
# HIF act: HIF pathway transcriptional activation; activation, % at 7.5 µM (by protocol); actives 0.32% (n = 300,000); U2OS HRE-luciferase reporter, luminescence; normalized: DMSO 0%, desferrioxamine 100%; AID 1910;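 active = mean activation of at least 10% of the iron chelator positive control signal, with at least half of replicates also reaching 10%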
# Hsp70 activator: switches on Hsp70 transcription | HeLa Hsp70 promoter luciferase reporter, luminescence; scaled: vehicle 0, proteasome-inhibitor control 100% | activation, % at 10 µM | actives 0.04% (n = 200,000) | AID 1203;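 active = activation above the mean across all tested compounds plus 3 SD, cutoff set per campaign, cut at about 5.5% in these data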;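 note: 100% = MG132 at 30 µM as the positive control and 0% = DMSO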
# GAA30 counter: counter-screen for GAA850 frataxin promoter activators: GAA30 promoter activation; shares compounds with GAA850 FXN act; HEK293 lucGAA30 FXN promoter luciferase, 24 h; DMSO = 0%, 5 µM ipriflavone = 100%; activation, % at 6 µM; actives 66% (n = 1,900);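 active = mean activation above the mean of solvent-only control wells plus 3 SD, cut at about 22% in these data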;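 note: counterscreen of GAA850 promoter hits where activity marks nonselective or luminescence artifacts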
# FXN GAA850 conf: GAA850 FXN promoter activation confirmation | shares compounds with GAA850 FXN act | HEK293 lucGAA850 FXN promoter luciferase reporter, 24 h; 100% = activation by SAHA | activation, % at 6 µM | actives 86% (n = 1,900);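 active = mean activation above a set limit taken from the primary screen, cut at about 8% in these data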;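 note: 0% = DMSO wells and 100% = 10 µM SAHA wells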
# ABHD5-PLIN5 conf: confirmation of human ABHD5-PLIN5 interaction inhibitors. biochemical ABHD5-PLIN5 interaction, luminescence. inhibition, % at 4 µM. actives 67% (n = 2,200). shares compounds with ABHD5-PLIN5 inh; in the data active = inhibition above about 23%;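 note: 0% = DMSO vehicle wells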
# HNF4 counter: counter-screen for ABHD5-PLIN5 inhibitors: HNF4 split-luciferase; actives 77% (n = 2,200); shares compounds with ABHD5-PLIN5 inh; HNF4 dimerization, luminescence, biochemical; inhibition, % at 4 µM;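 active = mean inhibition across replicate wells exceeding the computed hit threshold, cut at about 13% in these data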;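 note: light from luciferase halves that rejoin when HNF4 fusion proteins dimerize; 0% = DMSO only wells and the 100% control is not given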
# Starred values were filed as active, the others as inactive; ? = inconclusive; . = no result shown. Only some compounds are listed: those with a hit (about 1.9% of all), similar ones and a draw of the others.
SMILES,GAA850 FXN act,ABHD5-PLIN5 inh,H9c2 TAG inh,Rad51 HR inh,HIF act,Hsp70 activator,GAA30 counter,FXN GAA850 conf,others
CCOC(=O)c1c(C(F)(F)F)cc(-c2ccc(F)cc2)nc1C,-1,1,.,0,1,0,.,.,
COc1ccc(-c2cc(C(F)(F)F)nc(S(=O)(=O)CCCC(=O)Nc3cccnc3Cl)n2)cc1OC,8.7*,24*,107,2,.,0,54*,52*,ABHD5-PLIN5 conf=33*;HNF4 counter=50*
O=C(NCc1ccccc1)C(c1cc2ccccc2o1)n1c(=O)c(-c2ccco2)nc2ccccc21 (stereo unspecified),.,91*,.,.,.,.,.,.,ABHD5-PLIN5 conf=62*;HNF4 counter=15*
COc1ccccc1/C=C/C(=O)c1ccccc1,7.6*,29*,.,.,?,.,87*,33*,ABHD5-PLIN5 conf=55*;HNF4 counter=34*
COCCn1c(SCc2ccc(Cl)cc2)nc2c1c(=O)[nH]c(=O)n2C,5,5,-16,.,0,.,.,.,
COc1cccc(NC(=O)c2nc(S(C)(=O)=O)ncc2Cl)c1,50*,53*,.,.,-4,.,69*,27*,ABHD5-PLIN5 conf=77*;HNF4 counter=102*
COc1ccc(NS(=O)(=O)c2cccc(C(=O)NNC(=O)CNC(=O)c3ccccc3F)c2)cc1,-1,-12,-14,.,-1,.,.,.,
Fc1ccc(C2CC(c3ccco3)n3ncnc3N2)cc1 (stereo unspecified),1,-3,6,-1,0,0,.,.,
O=C(/C=C/c1ccccc1[N+](=O)[O-])c1ccc(F)cc1,8.5*,34*,6,8,4,0,57*,25*,ABHD5-PLIN5 conf=86*;HNF4 counter=83*
Cc1cc(C)nc(N2N=C(C(C)(C)C)CC2=O)n1,16*,37*,.,6,.,-1,21,8.0*,ABHD5-PLIN5 conf=7;HNF4 counter=26*
COc1ccc(NC(=O)CCN2C(=O)c3ccccc3C2=O)c(OC)c1,2,0,.,.,-1,.,.,.,
Cc1ccccc1Cn1c(=O)n(Cc2ccco2)c(=O)c2ccccc21,4,9,-21,8,0,0,.,.,
Cc1ccc(S(=O)(=O)CCc2nnc(NC(=O)c3cnccn3)s2)cc1,0,0,0,4,0,0,.,.,
NC(=O)C1CC(=O)N(c2ccc(OCC(=O)N3CCCC3)cc2)C1 (stereo unspecified),0,-7,-3,.,.,.,.,.,
NC(CCc1ccccc1)c1csc(NC(=O)Nc2ccccc2Oc2ccccc2)n1 (stereo unspecified),11*,-3,132,.,.,.,9,16*,
COCCCNC(=S)Nc1ccc(S(=O)(=O)Nc2cc(OC)nc(OC)n2)cc1,3,2,-16,.,0,.,.,.,
Cc1ccc(S(=O)(=O)O/N=C2\CCCc3ccccc32)cc1,3,3,-3,3,-2,0,.,.,
O=C(C=Cc1ccccc1)CC(c1ccccc1)N1CCOCC1 (stereo unspecified),7.8*,77*,-14,.,.,.,36*,40*,ABHD5-PLIN5 conf=100*;HNF4 counter=95*
CC(C)(C)c1ccc(/C=C/C(=O)Nc2nncs2)cc1,7.6*,0,2,.,3,0,108*,39*,
CCCSc1nc(N)c(C#N)c(-c2ccc(C)cc2)c1C#N,1,5,1,-4,0,0,.,.,
Cc1ccc2nc(-c3ccc(O)c(O)c3)cn2c1,10*,-3,32,.,29*,.,122*,49*,
CN(Cc1ccccc1)Cc1ccccc1C(O)c1ccccc1 (stereo unspecified),0,2,-19,.,.,.,.,.,
CC[C@@]12C(=O)N(c3cccc(Br)c3)C(=O)N1[C@H](c1ccc(F)cc1)[C@@H]1C(=O)N(C3CCCCC3)C(=O)[C@@H]12,8.4*,3,11,.,0,.,18,12*,
